# Measured values collected from several papers.
# Lines come from different studies, so protocols differ.
# Dhodh: Dihydroorotate dehydrogenase (quinone), mitochondrial (Dhodh, Mus musculus, UniProt O35435)
# EPHX2: Bifunctional epoxide hydrolase 2 (EPHX2, Homo sapiens, UniProt P34913)
# ESR2: Estrogen receptor beta (ESR2, Homo sapiens, UniProt Q92731)
Compound,target,assay,quantity,result
N[C@@H](Cc1ccccc1)C(=O)O,"Intestinal-type alkaline phosphatase (ALPI, Bos taurus, UniProt P19111)","enzyme activity, inhibitor",IC50,78400 nM
C[C@H]1CCC[C@@]2(C)CCCC[C@]12O,"OR11A1 (Homo sapiens, UniProt Q9GZK7)","cAMP, agonist, luciferase",EC50,28000 nM
CC[C@@](N)(c1cnc(C(F)(F)F)c(Cl)c1)c1c2ncn(C3CC3)c(=O)c2nn1C,Dhodh,"enzyme activity, inhibitor, absorbance",IC50,6700 nM
C[S+]([O-])CCCCN=C=S (stereo not drawn),EPHX2,"enzyme activity, inhibitor, fluorescence",IC50,3650 nM
Oc1ccc2c3c(cnc2c1)-c1ccc(C(F)(F)F)cc1O[C@@H]3c1ccc(OCCN2CC(CF)C2)cc1,ESR2,"ligand displacement, radioligand",Ki,0.11 nM
Cn1nc2c(=O)n(C3CC3)ncc2c1[C@](O)(c1cnc(C(F)(F)F)c(Cl)c1)C(F)(F)F,Dhodh,"enzyme activity, inhibitor, absorbance",IC50,> 30000 nM
C[C@@H]1O[C@@H](O[C@@H]2[C@@H](O)[C@H](OCCc3ccc(O)c(O)c3)O[C@H](CO)[C@H]2OC(=O)/C=C/c2ccc(O)c(O)c2)[C@H](O)[C@H](O)[C@H]1O,"Aldo-keto reductase family 1 member B1 (AKR1B1, Homo sapiens, UniProt P15121)","enzyme activity, inhibitor",IC50,1170 nM
C=CCN=C=S,EPHX2,"enzyme activity, inhibitor, fluorescence",IC50,11600 nM
O=C(Nc1ccc(-c2cccc3ncccc23)cc1)C1CCN(S(=O)(=O)c2ccccc2Cl)CC1,EPHX2,"enzyme activity, inhibitor, fluorescence",IC50,1.7 nM
O=C1CC[C@H](N2Cc3cc(N4CCN(CC5CCN(c6ccc([C@@H]7c8ccc(O)cc8CC[C@@H]7c7ccccc7)cc6)CC5)CC4)ccc3C2=O)C(=O)N1,ESR2,"ligand displacement, radioligand",IC50,5 nM
O=c1c(O)c(-c2ccc(O)c(O)c2)oc2cc(O)ccc12,"Dual specificity mitogen-activated protein kinase kinase 4 (MAP2K4, Homo sapiens, UniProt P45985)","enzyme activity, inhibitor, ADP detection",IC50,2900 nM
O=C(Nc1ccc(-c2ccc3ncccc3c2)cc1)C1CCN(S(=O)(=O)c2ccccc2Cl)CC1,EPHX2,"enzyme activity, inhibitor, fluorescence",IC50,5.4 nM
